Results from ChEMBL document CHEMBL1154674, “Synthesis and evaluation of three 18F-labeled aminophenylbenzothiazoles as amyloid imaging agents” (J Med Chem, 2009).

Assays:
Format in all cases: ADME, organism-based
[1] = Biodistribution in NMRI mouse urine at 3.7 MBq/mL, iv after 2 mins by gamma counting; settings: in vivo
How it was run: (§1)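 Male NMRI mice (30-40 g) under isoflurane (1.5-2.5% in oxygen) got 0.1 mL of HPLC-purified tracer diluted with 0.9% NaCl to 3.7 MBq/mL (ethanol ≤10%) via tail vein. Mice were decapitated at 2 or 60 min p.i., and organs, blood and urine were weighed and γ-counted. Values are background-corrected %ID or %ID/g, with blood mass taken as 7% of body mass.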

Cerebellum [2] = experiment: Biodistribution in NMRI mouse cerebellum at 3.7 MBq/mL, iv after 2 mins by gamma counting; settings: in vivo; how it was run: as §1
Blood [3] = experiment: Biodistribution in NMRI mouse blood assessed per gram of tissue at 3.7 MBq/mL, iv after 2 mins by gamma counting; settings: in vivo; how it was run: as §1
[4] = Biodistribution in NMRI mouse spleen/pancreas assessed per gram of tissue at 3.7 MBq/mL, iv after 60 mins by gamma counting; settings: in vivo, 1 h; how it was run: as §1
Heart [5] = experiment: Biodistribution in NMRI mouse heart assessed per gram of tissue at 3.7 MBq/mL, iv after 60 mins by gamma counting; settings: in vivo, 1 h; how it was run: as §1
Liver [6] = experiment: Biodistribution in NMRI mouse liver at 3.7 MBq/mL, iv after 60 mins by gamma counting; settings: in vivo, 1 h; how it was run: as §1
Cerebellum [7] = experiment: Biodistribution in NMRI mouse cerebellum assessed per gram of tissue at 3.7 MBq/mL, iv after 2 mins by gamma counting; settings: in vivo; how it was run: as §1
[8] = Biodistribution in NMRI mouse cerebrum at 3.7 MBq/mL, iv after 60 mins by gamma counting; settings: in vivo, 1 h; how it was run: as §1
Cerebellum [9] = experiment: Biodistribution in NMRI mouse cerebellum at 3.7 MBq/mL, iv after 60 mins by gamma counting; settings: in vivo, 1 h; how it was run: as §1
Intestine [10] = experiment: Biodistribution in NMRI mouse intestine at 3.7 MBq/mL, iv after 2 mins by gamma counting; settings: in vivo; how it was run: as §1
[11] = Biodistribution in NMRI mouse cerebrum at 3.7 MBq/mL, iv after 2 mins by gamma counting; settings: in vivo; how it was run: as §1
[12] = Drug level in NMRI mouse spleen/pancreas assessed as standard uptake value at 3.7 MBq/mL, iv after 2 mins by gamma counting; settings: in vivo
How it was run: (§2)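 Male NMRI mice (30-40 g) were anaesthetised with isoflurane. Each received 0.1 mL of HPLC-purified tracer, diluted in 0.9% NaCl to 3.7 MBq/mL (ethanol ≤10%), via a tail vein. Mice were decapitated at 2 or 60 min. Organs were dissected, weighed and γ-counted with background correction. SUV = (organ cpm/organ weight)/(total recovered counts/body weight). Blood mass was taken as 7% of body mass.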

Kidney [13] = experiment: Biodistribution in NMRI mouse kidney at 3.7 MBq/mL, iv after 2 mins by gamma counting; settings: in vivo; how it was run: as §1
Liver [14] = experiment: Biodistribution in NMRI mouse liver assessed per gram of tissue at 3.7 MBq/mL, iv after 2 mins by gamma counting; settings: in vivo
Kidney [15] = experiment: Biodistribution in NMRI mouse kidney at 3.7 MBq/mL, iv after 60 mins by gamma counting; settings: in vivo, 1 h; how it was run: as §1
[16] = Biodistribution in NMRI mouse cerebrum assessed per gram of tissue at 3.7 MBq/mL, iv after 2 mins by gamma counting; settings: in vivo; how it was run: as §1
Liver [17] = experiment: Drug level in NMRI mouse liver assessed as standard uptake value at 3.7 MBq/mL, iv after 2 mins by gamma counting; settings: in vivo; how it was run: as §2
Cerebellum [18] = experiment: Drug level in NMRI mouse cerebellum assessed as standard uptake value at 3.7 MBq/mL, iv after 60 mins by gamma counting; settings: in vivo, 1 h; how it was run: as §2
Blood [19] = experiment: Drug level in NMRI mouse blood assessed as standard uptake value at 3.7 MBq/mL, iv after 2 mins by gamma counting; settings: in vivo; how it was run: as §2
Heart [20] = experiment: Biodistribution in NMRI mouse heart at 3.7 MBq/mL, iv after 60 mins by gamma counting; settings: in vivo, 1 h; how it was run: as §1
Liver [21] = experiment: Drug level in NMRI mouse liver assessed as standard uptake value at 3.7 MBq/mL, iv after 60 mins by gamma counting; settings: in vivo, 1 h; how it was run: as §2
Heart [22] = experiment: Drug level in NMRI mouse heart assessed as standard uptake value at 3.7 MBq/mL, iv after 2 mins by gamma counting; settings: in vivo; how it was run: as §2
Heart [23] = experiment: Biodistribution in NMRI mouse heart at 3.7 MBq/mL, iv after 2 mins by gamma counting; settings: in vivo; how it was run: as §1
[24] = Biodistribution in NMRI mouse urine at 3.7 MBq/mL, iv after 60 mins by gamma counting; settings: in vivo, 1 h; how it was run: as §1
Blood [25] = experiment: Drug level in NMRI mouse blood assessed as standard uptake value at 3.7 MBq/mL, iv after 60 mins by gamma counting; settings: in vivo, 1 h; how it was run: as §2
Stomach [26] = experiment: Biodistribution in NMRI mouse stomach at 3.7 MBq/mL, iv after 2 mins by gamma counting; settings: in vivo; how it was run: as §1
Cerebellum [27] = experiment: Biodistribution in NMRI mouse cerebellum assessed per gram of tissue at 3.7 MBq/mL, iv after 60 mins by gamma counting; settings: in vivo, 1 h; how it was run: as §1
Blood [28] = experiment: Biodistribution in NMRI mouse blood at 3.7 MBq/mL, iv after 60 mins by gamma counting; settings: in vivo, 1 h; how it was run: as §1
Blood [29] = experiment: Biodistribution in NMRI mouse blood at 3.7 MBq/mL, iv after 2 mins by gamma counting; settings: in vivo; how it was run: as §1
[30] = Biodistribution in NMRI mouse spleen/pancreas assessed per gram of tissue at 3.7 MBq/mL, iv after 2 mins by gamma counting; settings: in vivo; how it was run: as §1
Stomach [31] = experiment: Biodistribution in NMRI mouse stomach at 3.7 MBq/mL, iv after 60 mins by gamma counting; settings: in vivo, 1 h; how it was run: as §1
Lung [32] = experiment: Biodistribution in NMRI mouse lung assessed per gram of tissue at 3.7 MBq/mL, iv after 2 mins by gamma counting; settings: in vivo; how it was run: as §1
Intestine [33] = experiment: Biodistribution in NMRI mouse intestine at 3.7 MBq/mL, iv after 60 mins by gamma counting; settings: in vivo, 1 h; how it was run: as §1
Lung [34] = experiment: Drug level in NMRI mouse lung assessed as standard uptake value at 3.7 MBq/mL, iv after 60 mins by gamma counting; settings: in vivo, 1 h; how it was run: as §2
Heart [35] = experiment: Biodistribution in NMRI mouse heart assessed per gram of tissue at 3.7 MBq/mL, iv after 2 mins by gamma counting; settings: in vivo; how it was run: as §1
Kidney [36] = experiment: Biodistribution in NMRI mouse kidney assessed per gram of tissue at 3.7 MBq/mL, iv after 2 mins by gamma counting; settings: in vivo; how it was run: as §1
Kidney [37] = experiment: Biodistribution in NMRI mouse kidney assessed per gram of tissue at 3.7 MBq/mL, iv after 60 mins by gamma counting; settings: in vivo, 1 h; how it was run: as §1
Kidney [38] = experiment: Drug level in NMRI mouse kidney assessed as standard uptake value at 3.7 MBq/mL, iv after 60 mins by gamma counting; settings: in vivo, 1 h; how it was run: as §2
[39] = Drug level in NMRI mouse cerebrum assessed as standard uptake value at 3.7 MBq/mL, iv after 2 mins by gamma counting; settings: in vivo; how it was run: as §2
Lung [40] = experiment: Biodistribution in NMRI mouse lung at 3.7 MBq/mL, iv after 2 mins by gamma counting; settings: in vivo; how it was run: as §1
Lung [41] = experiment: Drug level in NMRI mouse lung assessed as standard uptake value at 3.7 MBq/mL, iv after 2 mins by gamma counting; settings: in vivo; how it was run: as §2
[42] = Biodistribution in NMRI mouse spleen/pancreas at 3.7 MBq/mL, iv after 60 mins by gamma counting; settings: in vivo, 1 h; how it was run: as §1
Kidney [43] = experiment: Drug level in NMRI mouse kidney assessed as standard uptake value at 3.7 MBq/mL, iv after 2 mins by gamma counting; settings: in vivo; how it was run: as §2

SMILES: Nc1ccc2nc(-c3ccc([18F])cc3)sc2c1
- Drug uptake [1]: 0.2%
- Drug uptake (Cerebellum [2]): 1.74%
- Drug uptake (Blood [3]): 2.4%
- Drug uptake [4]: 1.1%
- Drug uptake (Heart [5]): 0.7%
- Drug uptake (Liver [6]): 10.7%
- Drug uptake (Cerebellum [7]): 15.48%
- Drug uptake [8]: 0.32%
- Drug uptake (Cerebellum [9]): 0.17%
- Drug uptake (Intestine [10]): 11.1%
- Drug uptake [11]: 4.56%
- SUV [12]: 2.2
- Drug uptake (Kidney [13]): 8.3%
- Drug uptake (Liver [14]): 20%
- Drug uptake (Kidney [15]): 1%
- Drug uptake [16]: 13.97%
- SUV (Liver [17]): 6.4
- SUV (Cerebellum [18]): 0.42
- SUV (Blood [19]): 0.8
- Drug uptake (Heart [20]): 0.1%
- SUV (Liver [21]): 1.8
- SUV (Heart [22]): 1.9
- Drug uptake (Heart [23]): 0.7%
- Drug uptake [24]: 4.9%
- SUV (Blood [25]): 0.2
- Drug uptake (Stomach [26]): 1.6%
- Drug uptake (Cerebellum [27]): 1.34%
- Drug uptake (Blood [28]): 1.3%
- Drug uptake (Blood [29]): 5.3%
- Drug uptake [30]: 6.8%
- Drug uptake (Stomach [31]): 0.6%
- Drug uptake (Lung [32]): 8.9%
- Drug uptake (Intestine [33]): 68.6%
- SUV (Lung [34]): 0.4
- Drug uptake (Heart [35]): 5.9%
- Drug uptake (Kidney [36]): 13.3%
- Drug uptake (Kidney [37]): 1.8%
- SUV (Kidney [38]): 0.6
- SUV [39]: 4.47
- Drug uptake (Lung [40]): 2%
- SUV (Lung [41]): 2.8
- Drug uptake [42]: 0.3%

SMILES: CNc1ccc2nc(-c3ccc([18F])cc3)sc2c1
- Drug uptake [1]: 0.2%
- Drug uptake (Cerebellum [2]): 1.19%
- Drug uptake (Blood [3]): 0.7%
- Drug uptake [4]: 0.9%
- Drug uptake (Heart [5]): 1%
- Drug uptake (Liver [6]): 17.5%
- Drug uptake (Cerebellum [7]): 11.76%
- Drug uptake [8]: 0.44%
- Drug uptake (Cerebellum [9]): 0.12%
- Drug uptake (Intestine [10]): 11%
- Drug uptake [11]: 3.42%
- SUV [12]: 2
- Drug uptake (Kidney [13]): 8.2%
- Drug uptake (Kidney [15]): 3.2%
- Drug uptake [16]: 12.13%
- SUV (Liver [17]): 7
- SUV (Cerebellum [18]): 0.44
- SUV (Blood [19]): 0.2
- SUV (Kidney [43]): 4.3
- Drug uptake (Heart [20]): 0.2%
- SUV (Liver [21]): 2.8
- SUV (Heart [22]): 2
- Drug uptake (Heart [23]): 0.8%
- Drug uptake [24]: 13%
- SUV (Blood [25]): 0.3
- Drug uptake (Stomach [26]): 2.3%
- Drug uptake (Cerebellum [27]): 1.26%
- Drug uptake (Blood [28]): 2.2%
- Drug uptake (Blood [29]): 1.5%
- Drug uptake [30]: 5.9%
- Drug uptake (Stomach [31]): 1.6%
- Drug uptake (Lung [32]): 7.3%
- Drug uptake (Intestine [33]): 37.2%
- SUV (Lung [34]): 0.5
- Drug uptake (Heart [35]): 5.8%
- Drug uptake (Kidney [36]): 12.6%
- Drug uptake (Kidney [37]): 4.6%
- SUV (Kidney [38]): 1.6
- SUV [39]: 4.1
- Drug uptake (Lung [40]): 1.8%
- SUV (Lung [41]): 2.5
- Drug uptake [42]: 0.3%
